# PubChem BioAssay AID822 (SRMLSC, 2007)
# The source made the active and inactive calls.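 How the source made its calls: active means half-maximal effective dose for blocking growth of human endothelial cells at most 100 µM; inactive means the rest.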
# Experiment: HUVEC proliferation inhibition, dose response, cell-based, ATP luminescence (AID 822);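 further: cells exposed to compound for 72 h before the ATP read; 100% = median luminescence of untreated cell-only control wells on each plate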
# Conditions: HUVEC proliferation, viability ATP luminescence; at 20 µM (top of the series)
# Summary of the method: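 Assay system: HUVEC primary endothelial cells, low passage (≤12); amount: 1250 HUVEC cells seeded per well; buffer or medium: EBM plus 2% FBS; read-out: percent viability relative to median untreated cell signal, EC50 via four-parameter fit; signal: luminescent ATP measurement with CellTiter-Glo reagent; schedule: 72 h exposure, 37 °C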
row,Compound,viability
1,CCOc1ccc(NC(=S)Nc2ccc(C)c([N+](=O)[O-])c2)cc1,88.7% (inactive)
2,Cc1ccc(Cn2c(SCC(=O)Nc3cc(C)on3)nc3ccccc3c2=O)cc1,81.2% (inactive)
3,CC(C)(C)c1ccc(-c2nnc(SCC(=O)O)n2N)cc1,106% (inactive)
4,CC(C)OC(=O)NCCOC(=O)Nc1cccc(Cl)c1,89.1% (inactive)
5,CCCC1(CCC)NC(=O)N(CC(=O)Nc2ccccc2OC)C1=O,113% (inactive)
6,COc1ccc(OC)c(S(=O)(=O)N(C)CC(=O)N2CCN(c3ccc(F)cc3)CC2)c1,100% (inactive)
7,Clc1ccc(Cn2cc(/C=N/n3cnnc3)c3ccccc32)c(Cl)c1,87.3% (inactive)
8,COc1cc2c(C(=O)NCc3ccc4c(c3)OCO4)cn(CC(C)C)c(=O)c2cc1OC,82.3% (inactive)
9,CCOC(=O)c1ccc2c(c1)NC(=O)C(N1CCN(c3ccc(OC)cc3)CC1)S2 (centres undefined),98% (inactive)
10,CCOC(=O)N1CCN(C(=O)c2nn(-c3ccc(C)cc3)c(=O)c3c2c2ccccc2n3C)CC1,89.2% (inactive)
11,CC1=C(C)CS(=O)N(S(=O)(=O)c2ccc(Cl)cc2)C1 (centres undefined),101% (inactive)
12,Cc1ccc(C(C#N)c2ccc(C(=O)c3ccc(F)cc3)cc2)cc1 (centres undefined),84% (inactive)
13,COc1ccc(OC)c2sc(N3CCCCC3)nc12,88.4% (inactive)
14,CC1CC(C)CN(S(=O)(=O)c2ccc(C(=O)NCCCn3ccnc3)cc2)C1 (centres undefined),88.4% (inactive)
15,COc1ccc(Cl)cc1C(=O)n1nc(C)cc1C,96.7% (inactive)
16,COc1ccc2[nH]cc(C(=O)CN3CCN(C4CCCCC4)CC3)c2c1,85.4% (inactive)
17,c1ccc2c(c1)oc1c(NCCCN3CCOCC3)ncnc12,96.1% (inactive)
18,O=C(Nc1cccnc1)c1ccc(Br)s1,90% (inactive)
19,CN(C)C(=O)CSc1cccc2cccnc12,84.4% (inactive)
20,Cn1c(=O)cc(SCC(=O)NCC2COc3ccccc3O2)c2ccccc21 (centres undefined),98.4% (inactive)
21,COc1ccc(-c2noc(-c3ccc(Br)o3)n2)cc1OC,99.7% (inactive)
22,Cc1nc2cc(N3CCCCC3)c(NC(=O)c3cccnc3)cc2c(=O)n1Cc1ccccc1,89.3% (inactive)
23,C/C(=N\O)C(=O)C(CN1CCCCC1)CN1CCCCC1,81% (inactive)
24,COc1ccc(CCn2c(=S)[nH]c3cc(C(=O)NCc4ccco4)ccc3c2=O)cc1OC,102% (inactive)
